# From PMC6777294 (ACS Omega, 2019)
# Where two headings read alike, the source gives them in different places.
# How the values were obtained:
# rat MAO enzyme = settings: cited from earlier work
# hMAO-B [1] = biological target: T1, hMAO-B (Homo sapiens, UniProt P27338); test: In vitro human MAO inhibitory assay; type: biochemical
# T1 sequence (P27338 1-520): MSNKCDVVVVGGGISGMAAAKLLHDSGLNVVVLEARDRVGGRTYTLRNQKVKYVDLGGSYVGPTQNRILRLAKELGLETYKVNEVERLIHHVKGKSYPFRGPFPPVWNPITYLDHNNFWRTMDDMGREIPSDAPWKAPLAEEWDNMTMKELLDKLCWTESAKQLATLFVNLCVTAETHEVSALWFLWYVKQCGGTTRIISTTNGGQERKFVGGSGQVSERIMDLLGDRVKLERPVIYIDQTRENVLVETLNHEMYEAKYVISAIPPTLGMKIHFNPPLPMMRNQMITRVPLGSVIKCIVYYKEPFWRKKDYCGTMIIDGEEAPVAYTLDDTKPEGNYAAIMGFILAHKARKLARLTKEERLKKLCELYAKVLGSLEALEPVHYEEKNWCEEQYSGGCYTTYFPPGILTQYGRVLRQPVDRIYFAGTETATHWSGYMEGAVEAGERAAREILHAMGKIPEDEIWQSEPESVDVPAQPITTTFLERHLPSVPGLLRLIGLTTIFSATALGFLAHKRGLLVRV
# hMAO-A [2] = biological target: T2, hMAO-A (Homo sapiens, UniProt P21397); test: biochemical; settings: Table 2; for IC50: IC50 (μM) hMAO-A (n = 3), log dose inhibition curve, mean ± SD of triplicate; for SI (selective index): ratio of hMAO-B IC50/hMAO-A IC50
# T2 sequence (P21397 1-527): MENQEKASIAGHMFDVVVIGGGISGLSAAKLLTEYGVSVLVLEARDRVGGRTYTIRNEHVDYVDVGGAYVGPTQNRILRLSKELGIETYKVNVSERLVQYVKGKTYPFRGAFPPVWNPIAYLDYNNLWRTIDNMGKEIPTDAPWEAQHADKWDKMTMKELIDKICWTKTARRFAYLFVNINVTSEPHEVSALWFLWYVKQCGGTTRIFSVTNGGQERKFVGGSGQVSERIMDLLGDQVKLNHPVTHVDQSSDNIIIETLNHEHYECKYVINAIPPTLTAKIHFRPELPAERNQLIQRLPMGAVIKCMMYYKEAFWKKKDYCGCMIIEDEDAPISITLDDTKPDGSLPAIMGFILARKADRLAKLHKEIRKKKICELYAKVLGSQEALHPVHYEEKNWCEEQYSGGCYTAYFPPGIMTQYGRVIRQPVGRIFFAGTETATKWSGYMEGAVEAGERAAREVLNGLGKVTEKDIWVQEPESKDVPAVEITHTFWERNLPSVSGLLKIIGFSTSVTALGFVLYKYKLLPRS
# hMAO-A [3] = biological target: T2, hMAO-A; test: Enzyme kinetics of hMAO-A inhibition; type: biochemical; settings: for inhibition type: hMAO-A, determined by Lineweaver–Burk plot
# How it was run: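 hMAO-A activity was measured with the chemiluminescent MAO-Glo kit assay. Reactions ran at three MAO substrate concentrations (320, 160 and 80 μM), with or without test compound. Michaelis–Menten and Lineweaver–Burk plots gave Km, Vmax and inhibition mode. Ki came from secondary plots: Kic for inhibitor binding free enzyme, Kiu for binding the enzyme–substrate complex.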
# mouse liver MAO enzyme = settings: cited from earlier work
# hMAO-B [4] = biological target: T1, hMAO-B; test: Enzyme kinetics of hMAO-B inhibition; type: biochemical
# How it was run: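 For hMAO-B, chemiluminescent MAO-Glo kit reactions were set up at three MAO substrate levels (32, 16 and 8 μM), with or without test compound. Inhibition mode, Km and Vmax were read from Michaelis–Menten and Lineweaver–Burk plots. Secondary plots gave Ki: Kic for inhibitor binding free enzyme, Kiu for binding the enzyme–substrate complex.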
# hMAO-A [5] = biological target: T2, hMAO-A; settings: data reproduced from recent publication ref 32; cited from earlier work
SMILES,activity against rat MAO enzyme (rat MAO enzyme),IC50 (hMAO-B [1]) [µM],IC50 (hMAO-A [2]) [µM],also measured
"O=C1c2cccc(O)c2C(=O)c2c(O)cccc21 [1,8-dihydroxyanthraquinone]",inactive,–,–,–
"Cc1cc(O)c2c(c1)C(=O)c1cccc(O)c1C2=O [Compound 1, chrysophanol]",inactive,> 400,> 400,–
"COc1cc(O)c2c(c1)C(=O)c1cc(C)cc(O)c1C2=O [Compound 2, physcion]",inactive,> 400,> 400,–
"COc1c(O)c(C)cc2c1C(=O)c1c(O)cccc1C2=O [Compound 4, obtusifolin]",–,> 400,31.8 ± 0.6,–
"COc1c(O)cc2c(c1O)C(=O)c1c(cc(C)c(O)c1OC)C2=O [Compound 5, aurantio-obtusin]",–,174 ± 1.86,27.2 ± 0.85,SI (selective index) (hMAO-A [2]): 6.40
"COc1cc2c(c(OC)c1OC)C(=O)c1c(cc(C)c(O)c1OC)C2=O [Compound 6, chryso-obtusin]",–,> 400,328 ± 10.2,–
"O=C1c2cccc(O)c2C(=O)c2c(O)cc(CO)cc21 [Compound 9, aloe-emodin]",inactive,> 400,2.47 ± 0.14,Ki (hMAO-A [3]): 0.5 µM; inhibition type (hMAO-A [3]): competitive
"Cc1cc(O)c2c(c1)C(=O)c1cc(O)cc(O)c1C2=O [Compound 10, emodin]",inactive,54.7 ± 0.74,23.3 ± 1.46,IC50 (mouse liver MAO enzyme): 37 µM
"COc1cc(O)cc2c1C(=O)c1c(O)cc(C)cc1C2=O [Compound 12, questin]",–,10.6 ± 0.28,0.17 ± 0.01,"Ki (hMAO-B [4]): 4.14 µM; inhibition type (hMAO-B [4]; hMAO-B, determined by Lineweaver–Burk plot): competitive; Ki (hMAO-A [3]): 0.13 µM; inhibition type (hMAO-A [3]): competitive"
"COc1cc(O)c2c(O)c3c(=O)cc(C)oc3cc2c1 [Compound 13, rubrofusarin]",–,91.4 ± 1.31,–,Kiu (binding constant of inhibitor with enzyme–substrate complex) (hMAO-A [5]): 4.22; inhibition type (hMAO-A [5]): mixed-type; SI (selective index) (hMAO-A [2]): 15.49
O=C(O)c1cc(O)c2c(c1)C(=O)c1cccc(O)c1C2=O [rhein],inactive,–,–,–
